Most compounds without a hit are left out; they make up all but 0.64% or so of the library.
PMI act hi M6P: activators of human phosphomannose isomerase at near-saturating mannose 6-phosphate | activation factor at 20 µM | AID 1216 | 190,000 tested, 0.34% active | P34949 | coupled PMI enzyme assay, resazurin fluorescence, 20 min; hits give high values; 1 = untreated enzyme, 0 = substrate-free blank;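 active = activation factor of 2 or more at 20 µM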
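Test system: human phosphomannose isomerase with PGI, G6PDH, diaphorase coupling enzymes / Doses: 20 µM compound, 1% DMSO / Times: enzyme reaction with compound 20 min at room temperature / Measured by: Diaphorase-driven resazurin-to-resorufin fluorescence, excitation 544, emission 590 nm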
TNAP inh hi DEA: inhibitors of human TNAP at high phosphate acceptor concentration; AID 1135; purified TNAP, CDP-star luminescence, 1 M DEA; P05186; 200,000 tested, 0.03% active; inhibition, % at 20 µM;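 active = over 50% inhibition of tissue-nonspecific alkaline phosphatase at 20 µM in the single-dose screen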
Target sequence (P05186 whole entry, looked up): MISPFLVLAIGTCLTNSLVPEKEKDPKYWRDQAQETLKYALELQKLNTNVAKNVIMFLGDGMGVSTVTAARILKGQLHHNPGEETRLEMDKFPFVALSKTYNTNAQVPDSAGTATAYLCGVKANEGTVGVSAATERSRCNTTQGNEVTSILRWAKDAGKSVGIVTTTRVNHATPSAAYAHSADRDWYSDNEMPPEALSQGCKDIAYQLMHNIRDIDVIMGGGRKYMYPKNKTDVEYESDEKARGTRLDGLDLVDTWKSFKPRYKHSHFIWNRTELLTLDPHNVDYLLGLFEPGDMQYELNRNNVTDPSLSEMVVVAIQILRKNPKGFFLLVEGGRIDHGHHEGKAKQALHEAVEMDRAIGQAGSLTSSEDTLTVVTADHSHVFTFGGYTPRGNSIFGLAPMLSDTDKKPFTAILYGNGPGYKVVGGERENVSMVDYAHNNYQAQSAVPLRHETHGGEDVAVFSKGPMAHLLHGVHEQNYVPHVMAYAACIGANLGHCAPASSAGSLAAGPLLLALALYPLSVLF
PMI activator: phosphomannose isomerase (human) activation | purified human PMI, coupled resazurin fluorescence, 20 min; hits give high values; 1 = vehicle control, 0 substrate-free wells | activation factor at 20 µM | 190,000 tested, 0.005% active | AID 1214;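 active = activation factor of 2 or more at 20 µM, relative to plate controls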
TNAP act hi DEA: increases human TNAP activity under high phosphate acceptor concentration; P05186; purified TNAP, CDP-star luminescence, 1 M DEA, 30 min; hits give high values; 0 = EDTA background, 1 = DMSO-only activity; activation factor at 20 µM; 200,000 tested, under 10 active; AID 1136;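 active = activation factor at least 2 at 20 µM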
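Test system – human TNAP · Doses – 20 µM single point · Incubation – 30 min, room temperature · Signal – luminescent substrate turnover signal · Read-out basis – activation factor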
TNAP inh noacc: blocks human TNAP activity with no phosphate acceptor present. 200,000 tested, 0.26% active. purified TNAP, CDP-star luminescence, 30 min. AID 1012. inhibition, % at 20 µM;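 active = tissue-nonspecific alkaline phosphatase inhibition above about 50% at 20 µM in the single-dose screen, limit read from the data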
Large screens that a line does not name were inactive.

CCOC(=O)c1c(NS(=O)(=O)c2ccccc2)n(CCCOC)c2nc3ccccc3nc12	none
CSc1ccc(C(=O)C2CCCN(Cc3cc4ccccc4[nH]3)C2)cc1 (stereo unspecified)	none
C/C(=N\Nc1ccccc1)c1c(O)n(Cc2ccccc2)c(=O)[nH]c1=O	PMI act hi M6P 2.5
C=CCN1C(=O)NC(=O)/C(=C/C=C/c2ccccc2)C1=O	none
CN1C(=O)C(C2c3ccccc3C(=O)N2Cc2ccccc2)C(=O)N(C)C1=O (stereo unspecified)	none
Cc1cccc(N2C(=O)NC(=O)C3(Cc4cc(C)ccc4N(C)C3)C2=O)c1 (stereo unspecified)	none
CCCc1[nH]nc2c1C1(C(=O)N(Cc3ccccc3)c3ccccc31)C(C(=O)OC)=C(N)O2 (stereo unspecified)	none
Cc1cc(C)c(C(=O)CN2CCOCC2)c(C)c1	PMI act hi M6P 2.1
CN(C)c1ccc(/C=C/C=C2/C(=O)NC(=O)N(c3ccccc3)C2=O)cc1	TNAP inh hi DEA 51, TNAP inh noacc 54
Cc1cc(C=C2C(=O)NC(=S)NC2=O)c(C)n1C1CCCC1	PMI act hi M6P 2.1
COc1cc(N2CCOCC2)ccc1C=C1C(=O)NC(=O)NC1=O	none
Cc1ccc2c(c1)CC1(CN2C)C(=O)NC(=O)N(CCC2=CCCCC2)C1=O (stereo unspecified)	PMI act hi M6P 2.1
CCCCC(=O)N/N=C/c1c(O)n(CCc2ccc(OC)c(OC)c2)c(=O)[nH]c1=O	none
Cc1ccc2c(c1)CC1(CN2C)C(=O)NC(=O)N(C(C)C)C1=O (stereo unspecified)	PMI act hi M6P 2.1
CCCCC1C(=O)NC(=S)NC1=O	PMI act hi M6P 2
O=C(N/N=C/c1c(O)n(CCC2=CCCCC2)c(=S)[nH]c1=O)c1ccccc1	none
O=C(N/N=C/c1c(O)n(CCC2=CCCCC2)c(=O)[nH]c1=O)c1ccccc1	TNAP inh noacc 67
CC(=NCCCO)c1c(O)n(Cc2ccccc2)c(=O)[nH]c1=O	none
C/C(=N\Nc1ccccc1)c1c(O)n(C)c(=O)n(C)c1=O	PMI act hi M6P 2.5
CCCCn1c(O)c(C(C)=NC(Cc2c[nH]c3ccccc23)C(=O)OC)c(=O)[nH]c1=O (stereo unspecified)	none
COc1ccc(-c2nc3ccccc3c(=O)n2-c2nccs2)cc1	none
Cc1ccsc1C(=O)C1CCCN(Cc2ccn[nH]2)C1 (stereo unspecified)	none
CCCCCCn1c(O)c(C(C)=NC)c(=O)[nH]c1=O	none
COc1ccc(/C=C2\C(=O)NC(=S)N(C)C2=O)cc1C	PMI act hi M6P 2.5
Cc1nn(Cc2ccccc2)c(C)c1C=C1C(=O)NC(=S)NC1=O	PMI act hi M6P 2.2
COc1ccc(N/N=C/c2c(O)n(-c3cccc(C)c3)c(=O)[nH]c2=O)cc1	PMI act hi M6P 2.7
CCCCC(=O)N/N=C/c1c(O)n(CC)c(=S)[nH]c1=O	TNAP inh noacc 87
CN1C(=O)c2ccccc2NC(=O)C1Cc1ccccc1 (stereo unspecified)	TNAP inh noacc 62
Oc1ccc(CC2CC3CCN2CC3)cc1O (stereo unspecified)	TNAP inh noacc 75
COc1ccc(N/N=C/c2c(O)n(-c3ccc(C)c(C)c3)c(=O)[nH]c2=O)cc1	none
